One may read the EC50 as the concentration at which the effect is half-maximal. The term ED50 denotes the dose at which the effect has come halfway, by size or by number of responders. Higher therefore signals a need for a large dose.

Among the data in ChEMBL document CHEMBL1129594 (J Med Chem, 1996) are EC50, ED50 and Dose values, retold here.

One assay deals with Vanilloid receptor (Rattus norvegicus, UniProt Q9ERZ8+Q9WUD2+O35433). In words: Compound tested in vitro for [Ca2+] influx into neonatal rat dorsal root ganglia (DRG). The assay is classed as functional.
In assay [1] the test system is Mus musculus. In words: Compound tested for in vivo writhing antinociceptive assay in mouse after subcutaneous administration. The format is functional. The note with it: sc. Summed up:
(§1)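 Female CD-1 mice (20 g), kept on 12 h light/12 h dark and fasted overnight, 10 per group. Drug or vehicle was given sc or orally 55 min before ip acetic acid (0.3 mL, 200 mM). Abdominal constrictions were counted over the 5 min starting 5 min after acid. Effect was taken as the drug/vehicle writhe ratio, and ED50 (dose halving writhes) came from a logistic fit with standard error.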

The test system of assay [2] is Cavia porcellus. In words: Threshold dose required to cause increase in airway opening pressure […] of guinea pig after intravenous administration. The format is functional. A digest of the protocol: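 Dunkin-Hartley guinea pigs (400-450 g, n = 4 per group) under urethane (2 g/kg), held at 37 °C. Carotid cannula for blood pressure, jugular cannula for iv drug. Tracheal cannula with ventilation at 60 strokes/min and 10 mL/kg tidal volume. Airway opening pressure was read by differential transducer on the tracheal side arm. Threshold iv dose raising Pao was recorded.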

For assay [3], the system named is Mus musculus. In words: In vivo tail-flick latency after peroral administration in mouse as an evaluation of antinociceptive potency. The assay is classed as functional. The note with it: po. (In general: Thermal pain tests record how soon the animal reacts.)
The test system of assay [4] is Mus musculus. In words: In vivo tail-flick latency after subcutaneous administration in mouse as an evaluation of antinociceptive potency. The format is functional. The note with it: sc.
Assay [5] relates to Mus musculus. In words: Compound tested for in vivo writhing antinociceptive assay in mouse after peroral administration. The assay is classed as functional. To be noted: po. A digest of the protocol: as §1
The test system of assay [6] is Cavia porcellus. In words: Threshold dose required to cause increase in airway opening pressure […] of guinea pig after intravenous administration.

Bounds are passed on as bounds.

`COc1cc(CN/C(S)=N/C=C\c2ccc(Cl)cc2)ccc1O` returned an EC50 on Vanilloid receptor of 41 nM. On to `COc1cc(C/N=C(\S)NCCc2ccc(Cl)cc2)ccc1OCCN`, for which the median effective dose (ED50) in the assay on Mus musculus [1] turned out to be 3.32 µmol/kg; with Mus musculus [3], 22.9 µmol/kg; in the assay with Mus musculus [4] it was 4.8 µmol/kg; in the assay with Mus musculus [5], 11.4 µmol/kg. The molecule also yielded a Dose with Cavia porcellus [2] of 0.137 µM/kg.

`COc1cc(C/N=C(\S)NCCc2ccc(C(C)(C)C)cc2)ccc1OCCN` gave a concentration giving a half-maximal response (EC50) at Vanilloid receptor of 710 nM. In turn, `COc1cc(CN/C(S)=N/C=C/c2ccc(Cl)cc2)ccc1O` showed an EC50 at Vanilloid receptor of 410 nM.

As to `COc1cc(C/N=C(\S)NCCc2ccc(Cl)cc2)ccc1O`, the EC50 on Vanilloid receptor turned out to be 56 nM. In addition, the ED50 in the assay on Mus musculus [1] worked out at 10.1 µmol/kg; with Mus musculus [3], 370 µmol/kg; in the assay on Mus musculus [4] it was 11.8 µmol/kg. In addition, in the assay on Cavia porcellus [2], the Dose came out at 0.025 µM/kg.

As to `COc1cc(C/N=C(\S)NCc2ccc(C(C)(C)C)cc2)ccc1OCCN`, the EC50 on Vanilloid receptor turned out to be 170 nM. The median effective dose (ED50) turned out to be 0.49 µmol/kg with Mus musculus [1], 1.45 µmol/kg with Mus musculus [3], 0.4 µmol/kg in the assay on Mus musculus [4] and 2.55 µmol/kg in the assay with Mus musculus [5]. In the assay on Cavia porcellus [2], this molecule registered a Dose of 0.062 µM/kg. With `CCCCCCCC/C=C\CCCCCCCC(=O)NCc1ccc(OCCN)c(OC)c1`, the ED50 stood at 3.06 µmol/kg in the assay with Mus musculus [1], 184 µmol/kg in the assay on Mus musculus [3] and 6.3 µmol/kg in the assay on Mus musculus [4]. Also, the Dose in the assay on Cavia porcellus [6] is over 0.1 µM/kg. As to `CNCCOc1ccc(C/N=C(\S)NCCc2ccc(Cl)cc2)cc1OC`, the EC50 on Vanilloid receptor is 7030 nM. Consider `COc1cc(C/N=C(\S)NCCc2ccccc2)ccc1O`, for which the EC50 at Vanilloid receptor stood at 480 nM. Regarding `COc1cc(C/N=C(\S)NCCc2ccc(Cl)cc2)ccc1OCCNC(C)=O`, the 50% effective concentration (EC50) at Vanilloid receptor was found to be 5130 nM.

The molecule `COc1cc(C/N=C(\S)NCCc2ccc(Cl)cc2)ccc1OCCNC(=O)OC(C)(C)C` registered an EC50 on Vanilloid receptor of 3000 nM.

As for `CCCCCCCC/C=C\CCCCCCCC(=O)NCc1ccc(O)c(OC)c1` [OLVANIL], the median effective dose (ED50) with Mus musculus [1] was 2.1 µmol/kg; with Mus musculus [3], over 400 µmol/kg; in the assay on Mus musculus [4], 11.3 µmol/kg. The molecule also registered a Dose with Cavia porcellus [6] of over 0.1 µM/kg. Molecule `COc1cc(C/N=C(\S)NCCc2ccccc2)ccc1OCCN` gave an EC50 on Vanilloid receptor of 2720 nM.

The molecule `COc1cc(C/N=C(\S)NCCc2ccc(F)cc2)ccc1OCCN` showed an EC50 at Vanilloid receptor of 2300 nM. In turn, `CCOC(=O)NCCOc1ccc(C/N=C(\S)NCCc2ccc(Cl)cc2)cc1OC` had an EC50 on Vanilloid receptor of 6140 nM. In turn, `COc1cc(C/N=C(\S)NCCc2ccc(Cl)cc2)ccc1OCC[N+](C)(C)C.O=C([O-])C(F)(F)F` had an EC50 on Vanilloid receptor of over 100000 nM.

As to `COc1cc(C/N=C(\S)NCCc2ccc(Cl)cc2Cl)ccc1O`, the concentration giving a half-maximal response (EC50) at Vanilloid receptor was determined as 130 nM. That is a sub-micromolar value. For the molecule `COc1cc(CNC(=O)CCCC/C=C/C(C)C)ccc1O` [CAPSAICIN], the ED50 in the assay with Mus musculus [1] was 5.72 µmol/kg; with Mus musculus [3], 962 µmol/kg; in the assay with Mus musculus [4], 10.3 µmol/kg. In addition, the Dose with Cavia porcellus [2] was found to be 0.018 µM/kg. Consider `COc1cc(CNC(=S)NCc2ccc(C(C)(C)C)cc2)ccc1O`, for which the concentration giving a half-maximal response (EC50) on Vanilloid receptor is 510 nM. On Vanilloid receptor, `COc1cc(C/N=C(\S)NCCc2ccc(Cl)cc2)ccc1OCCN1C(=O)c2ccccc2C1=O` returned an EC50 of 53000 nM. `COc1cc(C/N=C(\S)NCCc2ccc(Cl)cc2Cl)ccc1OCCN` showed an EC50 at Vanilloid receptor of 320 nM. This EC50 lies about 170-fold lower than the previous one. On the same count and under the same terms, the figure for `COc1cc(C/N=C(\S)NCCc2ccc(Cl)cc2)ccc1OCCN(C)C` is 3520 nM; for `COc1cc(C/N=C(\S)NCCc2ccc(F)cc2)ccc1O` it is 130 nM.
